Sampled rows, rich in hits. Any-hit rate of the full collection: about 3.3%.
DENV2 CPE: DENV2-induced cell death inhibition | DENV2-infected cells, cytopathic effect rescue, plate reader | CPE inhibition, % at 9.99 µM | hit rate 1.7% among 350,000 | AID 651640; in the data active = CPE inhibition above about 20%, passing the limit was not always enough; tested in BHK-21 cells;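 also: 0% = median of neutral control wells and 100% = median of positive control wells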
E-selectin induc: induces E-selectin expression in human endothelial cells; AID 686992; activation, % at 7.58 µM; HUVEC E-selectin immunofluorescence imaging; normalized: neutral wells 0, TNF-alpha wells 100; P16581; hit rate 0.37% among 260,000;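 active = mean E-selectin-positive cell signal at least 10% of the positive control, reached in at least 60% of replicates, without over 20% cell loss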
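assay system = HUVEC, human umbilical vein endothelial cells | input = 3,000 HUVEC seeded per well | medium = EGM-2 growth medium on 0.1% gelatin-coated wells | dosing = one compound dose added by pin transfer | signal = immunofluorescence imaging | read-out basis = % PE-positive cells | control set = TNF-alpha, DMSO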
FGF22 binding: shifts melting point of recombinant human FGF22 | hit rate 1.5% among 340,000 | Q9HCT0 | recombinant FGF22 thermal shift, SYPRO orange fluorescence; percent of sucrose octasulfate shift, DMSO zero | activity (Tm shift, normalised), % at 9.99 µM;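 active = mean Tm shift, scaled 0 neutral to 100 positive control, at about 1.3% or above, every replicate too, limit read from the data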
Target sequence (Q9HCT0 whole entry, looked up): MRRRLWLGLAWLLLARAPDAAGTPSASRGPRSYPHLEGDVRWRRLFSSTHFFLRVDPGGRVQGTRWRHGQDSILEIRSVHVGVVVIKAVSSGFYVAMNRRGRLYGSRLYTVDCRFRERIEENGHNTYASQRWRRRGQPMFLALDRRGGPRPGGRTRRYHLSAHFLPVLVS
PglD DTNB: blocks C. jejuni PglD acetyltransferase activity. purified PglD enzyme, DTNB colorimetric CoA detection. inhibition, % at 12.5 µM. hit rate 0.098% among 360,000. AID 602405; in the data active = inhibition above about 16%, passing the limit was not always enough
Statin myotox sup: protects C2C12 myotubes from simvastatin toxicity. ATP luminescence, 48 h; scaled: DMSO 0, geranylgeraniol control 100. hit rate 0.78% among 330,000. AID 602340. rescue of ATP level, % at 7.49 µM;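 active = mean ATP rescue above about 67%, or every replicate alone reaching that limit, limit read from the data, passing the limit was not always enough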;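 also: myotubes were challenged with 10 µM simvastatin during compound exposure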
XiGFP reactiv: activators of X-chromosome reactivation in mouse fibroblasts; AID 743238; hit rate 0.055% among 360,000; activation, % at 7.58 µM; XiGFP mouse fibroblasts, % GFP-positive cells imaging, 3 d; cells co-treated with 5-aza-dC sensitizer; scaled so ellipticine positive control = 100%;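 active = mean normalized replicate activation at least 10% and every replicate at or above 10%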;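 also: 0% = median of on-plate neutral control wells and 100% = ellipticine 6 µM median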
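Assay system – SV40-immortalized XiGFP fibroblast cells, line 68-5-11 · Buffer or medium – DMEM supplemented with 5-aza-dC as sensitizing agent · Dosing – one concentration, pinned · Benchmarks – positive control ellipticine, 6 µM final · Times – 3 days compound exposure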
Numbers without * were called inactive; ! = a repeat was not active.

How did CO[C@H]1CN(C)C(=O)c2cc(NC(=O)C3CCC3)ccc2OC[C@H](C)N(C)C[C@@H]1C do in these assays?
DENV2 CPE: 72.8*; E-selectin induc: 0.0; FGF22 binding: -0.1; PglD DTNB: -1.4; Statin myotox sup: 0.7; XiGFP reactiv: -0.4

Results for C=CCON/C(CCC)=C1\C(=O)C(C(=O)OC)C(C)(C)CC1=NC (stereo not given) ?
DENV2 CPE: 4.3; E-selectin induc: -0.5; FGF22 binding: 44.1*; Statin myotox sup: 3.4; XiGFP reactiv: 0.1

Results for CN(C)c1ccc(C(=O)NCc2ccc3c(c2)OCO3)cc1 ?
DENV2 CPE: 0.2; FGF22 binding: 0.1; PglD DTNB: 2.4; Statin myotox sup: -8.7; XiGFP reactiv: -0.1

What do the screens show for `CC(C)=CCC/C(C)=C/CC/C(C)=N/O`?
PglD DTNB: 4.8; Statin myotox sup: -3.3

What do the screens show for `CCCSc1nnc(CSc2ncccn2)n1C`?
DENV2 CPE: -0.5; E-selectin induc: -1.4; FGF22 binding: 0.2; XiGFP reactiv: 0.4

Results for C[C@H](CO)N1C[C@H](C)[C@@H](CN(C)C(=O)Cc2ccccn2)Oc2ncc(-c3cncnc3)cc2C1=O ?
DENV2 CPE: 1.9; E-selectin induc: -0.6; FGF22 binding: 0.4; PglD DTNB: 1.7; Statin myotox sup: -0.9; XiGFP reactiv: -0.9

What do the screens show for `CO[C@@H]1CN(C)C(=O)c2ccc(NC(=O)NC(C)C)cc2OC[C@H](C)N(CC2CC2)C[C@H]1C`?
DENV2 CPE: -0.9; E-selectin induc: 0.2; FGF22 binding: 0.1; PglD DTNB: -0.8; Statin myotox sup: 7.7; XiGFP reactiv: 0.0

How did C[C@@H]1CN([C@H](C)CO)S(=O)(=O)c2ccc(C3=CCCCC3)cc2O[C@H]1CN(C)C(=O)Nc1ccc2c(c1)OCO2 do in these assays?
DENV2 CPE: 0.4; E-selectin induc: 0.7; FGF22 binding: 0.0; PglD DTNB: -0.4; Statin myotox sup: -24.6; XiGFP reactiv: -0.3

Results for Cc1c(C)c2ccc(OCC(=O)N(C)C)c(C)c2oc1=O ?
PglD DTNB: 9.2; Statin myotox sup: 97.9*

Results for CC(=O)Nc1ccc(Nc2nc(-c3ccccc3)nc3ccccc23)cc1 ?
DENV2 CPE: 3.0; FGF22 binding: 0.8; XiGFP reactiv: 0.1

Results for COc1ccc(NC(=O)Nc2ccc3c(c2)C(=O)N([C@H](C)CO)C[C@H](C)[C@@H](CN(C)C(=O)Cc2ccccc2)OCCCC[C@@H](C)O3)cc1 ?
DENV2 CPE: 68.4*; E-selectin induc: -0.2; FGF22 binding: -0.7; PglD DTNB: -1.7; XiGFP reactiv: 0.2

How did C[C@H](CO)N1C[C@H](C)[C@@H](CN(C)S(=O)(=O)c2ccc(Cl)cc2)Oc2ccc(NS(=O)(=O)c3ccc(Cl)cc3)cc2CC1=O do in these assays?
DENV2 CPE: 6.4; E-selectin induc: -0.1; FGF22 binding: -0.4; PglD DTNB: 3.9; Statin myotox sup: 52.5; XiGFP reactiv: 0.1

How did COc1cc(/C=C/C(=O)OCC(=O)NCCc2ccccc2)cc(OC)c1OC do in these assays?
DENV2 CPE: 0.8; FGF22 binding: 43.6*; XiGFP reactiv: 0.0

What do the screens show for `C[C@H]1CN([C@@H](C)CO)C(=O)Cc2cc(NC(=O)CCCCCC(=O)Nc3ccccc3N)ccc2O[C@@H]1CN(C)S(=O)(=O)c1ccccc1`?
DENV2 CPE: 78.8*; E-selectin induc: -0.3; FGF22 binding: -0.4; PglD DTNB: 0.1; Statin myotox sup: -14.7; XiGFP reactiv: -0.1

What do the screens show for `C[C@H](CO)N1C[C@H](C)[C@H](CN(C)S(=O)(=O)c2cccc(F)c2)Oc2ncc(-c3cccc(F)c3)cc2C1=O`?
DENV2 CPE: inconclusive; E-selectin induc: -0.1; FGF22 binding: 0.1; PglD DTNB: 4.7; Statin myotox sup: 37.7; XiGFP reactiv: 0.6

What do the screens show for `Cc1ccc(S(=O)(=O)NC(CC(=O)N2CCOCC2)c2ccco2)cc1` (stereo not given)?
PglD DTNB: 3.0; Statin myotox sup: 7.1

What do the screens show for `Cc1ccc(C(=O)Nc2ccc(C(F)(F)F)n(C)c2=O)cc1`?
DENV2 CPE: -4.3; XiGFP reactiv: 0.0

Results for C[C@@H]1CN([C@@H](C)CO)C(=O)c2cc(NC(=O)Nc3cccc4ccccc34)ccc2O[C@@H](C)CCCCO[C@@H]1CN(C)Cc1ccc(C(F)(F)F)cc1 ?
DENV2 CPE: inconclusive; E-selectin induc: 1.0; FGF22 binding: -0.2; PglD DTNB: -4.5; XiGFP reactiv: 0.2

How did C[C@@H]1CN([C@H](C)CO)C(=O)c2cccc(NC(=O)Nc3ccc(F)cc3)c2O[C@H]1CN(C)Cc1ccc(C(F)(F)F)cc1 do in these assays?
E-selectin induc: 2.2; FGF22 binding: -0.1; PglD DTNB: 4.0; Statin myotox sup: 38.9; XiGFP reactiv: -0.5

Results for O=C(CCc1nc2ccccc2c(=O)[nH]1)N1CCCc2ccccc21 ?
DENV2 CPE: 53.5*; E-selectin induc: 0.9; FGF22 binding: -0.4; Statin myotox sup: -5.3; XiGFP reactiv: 0.3

Results for C[C@H](CO)N1C[C@H](C)[C@@H](CN(C)Cc2ccc(C(F)(F)F)cc2)Oc2ccc(NS(C)(=O)=O)cc2CC1=O ?
DENV2 CPE: -3.9; E-selectin induc: 0.2; FGF22 binding: -0.4; PglD DTNB: -0.1; Statin myotox sup: 58.3; XiGFP reactiv: 0.8

Results for C[C@H]1CN([C@@H](C)CO)C(=O)Cc2cc(NS(=O)(=O)c3ccc(F)cc3)ccc2O[C@@H]1CN(C)C(=O)Nc1ccccc1 ?
DENV2 CPE: 62.4*; E-selectin induc: -0.1; FGF22 binding: 0.0; PglD DTNB: -4.3; Statin myotox sup: 14.0; XiGFP reactiv: -0.1

Results for O=C(O)CC(NC(=O)C12CC3CC(CC(C3)C1)C2)c1ccc(OC2CCCC2)cc1 (stereo not given) ?
DENV2 CPE: 22.3*; FGF22 binding: 42.1; PglD DTNB: 6.6; Statin myotox sup: -1.8; XiGFP reactiv: 0.2

How did O=c1[nH]c(=O)c2cc([N+](=O)[O-])cc([N+](=O)[O-])c2[nH]1 do in these assays?
DENV2 CPE: -2.7; FGF22 binding: 43.1*; XiGFP reactiv: 0.2

Results for CC(C)CC#Cc1cnc2c(c1)C(=O)N([C@H](C)CO)C[C@H](C)[C@H](CN(C)C(=O)c1ccccc1F)O2 ?
DENV2 CPE: 0.0; E-selectin induc: 0.0; FGF22 binding: 0.1; PglD DTNB: 1.5; Statin myotox sup: -0.6; XiGFP reactiv: 0.2

How did COc1ccc(S(=O)(=O)N(C)C[C@H]2OCCCC[C@H](C)Oc3ccc(N(C)C)cc3C(=O)N([C@H](C)CO)C[C@@H]2C)cc1 do in these assays?
DENV2 CPE: 23.3*!; E-selectin induc: 0.7; FGF22 binding: -0.5; PglD DTNB: -0.4; Statin myotox sup: -0.4; XiGFP reactiv: 0.0

Compound activity as filed in PubChem.
